An excerpt weighted towards active compounds, which were near 3.8% of everything screened.
KCNK9 inh: inhibitors of human KCNK9 two-pore domain potassium channel; HEK293 KCNK9, FluxOR thallium flux fluorescence; hits give low values; AID 488922; B-score at 10 µM; hit rate 1.2% among 310,000;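 active = ratio B-score over 3 SD below the library mean, with starting fluorescence within 5 SD of its mean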;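 also: negative B-score means less thallium flux so channel inhibition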
KCNQ1 act: potentiators or activators of human KCNQ1 potassium channel; hit rate 0.35% among 310,000; P51787; AID 2648; B-score at 10 µM; CHO-K1 KCNQ1, thallium flux FluxOR fluorescence; hits give high values;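 active = fluorescence ratio B-score, a plate-corrected score, at least three library SD, with initial intensity B-score within 5 SD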
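Schedule – 37 °C overnight plating, 90-min dark dye load, 20-min compound pretreatment · System – stable KCNQ1 CHO-K1 line · Probe or stimulus – thallium- and potassium-containing depolarizing buffer · Measured by – kinetic FluxOR fluorescence, 10 s baseline plus 110 s post-stimulus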
hERG protect: compounds protecting human hERG from proarrhythmic drug block | CHO-hERG, FluxOR thallium flux, dofetilide IC70 present | activation (rescue from dofetilide block), less the hit threshold, % at 10 µM | hit rate 0.51% among 310,000;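 active = activation above the mean of controls blocked by dofetilide plus 5 SD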;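 also: thallium influx through hERG after potassium depolarization seen as dye fluorescence rise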
KCNQ1 block: human KCNQ1 channel inhibition; B-score at 10 µM; AID 2642; hit rate 1.3% among 310,000; P51787; CHO-K1 KCNQ1, FluxOR thallium flux fluorescence; hits give high values;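 active = compounds whose thallium flux B-score, printed positive for inhibition, exceeds three library SD while starting fluorescence stays within three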;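 also: channel opened by potassium depolarization with thallium stimulus after 20 min compound exposure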
KCNK3 inh: human KCNK3 channel inhibition, primary screen; B-score at 10 µM; CHO-KCNK3 thallium flux, FluxOR fluorescence; hits give low values; hit rate 0.84% among 340,000; AID 602410;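 active = B-score under library mean minus 4 SD, starting fluorescence ratio at most library mean plus 5 SD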;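 also: more negative B-score means stronger inhibition of thallium flux through KCNK3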
Kir21 inh: blocks the mouse Kir2.1 inward-rectifier potassium channel; P35561; HEK293-Kir2.1, FluxOR thallium flux fluorescence; hits give low values; B-score at 10 µM; hit rate 0.85% among 310,000;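 active = fluorescence ratio B-score at or below minus 3 SD of library scores, with starting-brightness B-score within 2 SD, cut at about -4.2 in these data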;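 also: channel flux triggered by added potassium and thallium sulfate stimulus; B-score of peak minus minimum fluorescence over baseline after thallium stimulus; more negative B-score means stronger Kir2.1 block with less thallium influx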
Target sequence (P35561 whole entry, looked up): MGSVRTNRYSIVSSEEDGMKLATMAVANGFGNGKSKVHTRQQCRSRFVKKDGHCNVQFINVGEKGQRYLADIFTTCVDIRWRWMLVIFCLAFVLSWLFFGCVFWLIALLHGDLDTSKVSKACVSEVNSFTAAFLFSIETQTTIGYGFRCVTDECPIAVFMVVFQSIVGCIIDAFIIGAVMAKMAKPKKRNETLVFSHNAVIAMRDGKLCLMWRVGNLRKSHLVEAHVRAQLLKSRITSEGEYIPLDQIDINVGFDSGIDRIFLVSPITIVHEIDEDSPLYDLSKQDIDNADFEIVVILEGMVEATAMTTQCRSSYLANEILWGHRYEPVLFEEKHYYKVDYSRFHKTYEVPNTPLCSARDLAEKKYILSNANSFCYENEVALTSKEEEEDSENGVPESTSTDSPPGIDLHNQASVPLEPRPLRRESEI
* hit, by the source's call.

C=CCc1ccc(OCCOCCOc2cccc3cccnc23)c(OC)c1 was read as KCNK9 inh inactive, KCNQ1 act inactive, hERG protect -15, KCNQ1 block inactive, KCNK3 inh inactive and Kir21 inh -4.9*.
Screening Cc1onc(-c2c(Cl)cccc2Cl)c1C(=O)n1nnc2ccccc21 returned KCNK9 inh inactive, KCNQ1 act inactive, hERG protect 4.8*, KCNQ1 block inactive and Kir21 inh -0.22.
For CCOC(=O)c1oc2ccccc2c1COC(=O)CNC(=O)c1ccccc1OC the results were KCNK9 inh inactive, KCNQ1 act inactive, hERG protect -13, KCNQ1 block inactive, KCNK3 inh inactive and Kir21 inh 0.67.
CCN(CCC(=O)Nc1ccc(Br)c(C)c1)Cc1ccccc1 was read as KCNK9 inh inactive, KCNQ1 act inactive, hERG protect -8, KCNQ1 block 8*, KCNK3 inh inactive and Kir21 inh -5.7*.
`COc1ccc(CC(=O)NC(C)c2ccc(S(N)(=O)=O)cc2)cc1S(=O)(=O)N1CCOCC1` (stereo not drawn) gave KCNK9 inh inactive, KCNQ1 act inactive, hERG protect -7, KCNQ1 block inactive, KCNK3 inh inactive and Kir21 inh -0.16.
`CCn1c(SC(C)C(=O)O)nnc1-c1cccnc1` (stereo not drawn) gave KCNK9 inh inactive, KCNQ1 act inactive, hERG protect -6, KCNQ1 block inactive, KCNK3 inh inactive and Kir21 inh 1.7.
For CC(C)Sc1nc2sccc2c(=O)n1-c1ccccc1 the results were KCNK9 inh inactive, KCNQ1 act inactive, hERG protect -8, KCNQ1 block inactive, KCNK3 inh inactive and Kir21 inh 0.71.
Screening O=c1c2cc(N3CCOCC3)ccc2[nH]c(=S)n1CCCN1CCCCC1 returned KCNK9 inh inactive, KCNQ1 act inactive, hERG protect -8, KCNQ1 block inactive, KCNK3 inh inactive and Kir21 inh -0.01.
CCOc1ccc(NS(=O)(=O)c2ccc(OC)c(C)c2)cc1 was read as KCNK9 inh inactive, KCNQ1 act inactive, hERG protect -9, KCNQ1 block inactive, KCNK3 inh inactive and Kir21 inh -7.5*.
`Cc1cc(N2CCCCC2)nc(NCc2ccccc2)n1` gave KCNK9 inh inactive, KCNQ1 act inactive, hERG protect -8, KCNQ1 block inactive, KCNK3 inh inactive and Kir21 inh -6.7*.
For COc1cc2c(cc1OC)CN(c1ccc3ccccc3n1)CC2 the results were KCNK9 inh inactive, KCNQ1 act inactive, hERG protect -18, KCNQ1 block inactive, KCNK3 inh inactive and Kir21 inh -11*.
`CC(C)OC(=O)c1c2nc3ccccc3nc2n2c1[nH]c(=O)c1ccccc12` gave KCNK9 inh inactive, KCNQ1 act 81*, hERG protect 43*, KCNQ1 block inactive and Kir21 inh -0.06.
`COc1ccc(/C=C(/C(=O)c2cccs2)N2C=CC=CC2=C(C#N)C#N)cc1` gave KCNK9 inh inactive, KCNQ1 act inactive, hERG protect -29, KCNQ1 block 11*, KCNK3 inh inactive and Kir21 inh -3.6.
`CCOc1ccc(NC(=O)CN2C(=O)COc3ccc(S(=O)(=O)N4CCCC4)cc32)cc1` gave KCNK9 inh inactive, KCNQ1 act inactive, hERG protect -9, KCNQ1 block inactive, KCNK3 inh inactive and Kir21 inh 1.3.
For O=C(OCC(=O)N1CCN(C(=O)c2ccco2)CC1)c1cc(-c2ccc(Cl)c(Cl)c2Cl)nc2ccccc12 the results were KCNK9 inh inactive, KCNQ1 act inactive, hERG protect -13, KCNQ1 block inactive, KCNK3 inh inactive and Kir21 inh 1.6.
Screening CC(=O)N1N=C(c2cccc(Cl)c2)OC1c1cccc([N+](=O)[O-])c1 (stereo not drawn) returned KCNK9 inh inactive, KCNQ1 act inactive, hERG protect -3, KCNQ1 block inactive, KCNK3 inh inactive and Kir21 inh 2.
For O=C(OCCN1CCN(c2ncc(C(F)(F)F)cc2Cl)CC1)c1ccc(F)cc1 the results were KCNK9 inh inactive, KCNQ1 act inactive, hERG protect -8, KCNQ1 block inactive, KCNK3 inh inactive and Kir21 inh -0.08.
For CNc1c([N+](=O)[O-])cnn1-c1ccc(Cl)cc1 the results were KCNK9 inh -7.9*, KCNQ1 act inactive, hERG protect -6, KCNQ1 block inactive, KCNK3 inh inactive and Kir21 inh 1.2.

Source: PubChem BioAssay
